The source made the active and inactive calls. The rule behind the calls is not given here.

The results in this text go back to ChEMBL document CHEMBL1268948, “1,6-AnhMurNAc derivatives for assay development of amidase AmiD” (Bioorg Med Chem, 2010).

In experiment [1] the test system is Escherichia coli. As to the kind of experiment: Inhibition of Escherichia coli N-acetyl-muramoyl-L-alanine amidase AmiD assessed as residual activity at 1 mM preincubated for 30 mins.
Experiment [2] deals with Escherichia coli. Nature of the experiment: Inhibition of Escherichia coli N-acetyl-muramoyl-L-alanine amidase AmiD assessed as residual activity at 100 uM after 20 mins. In short, it runs like this:
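Periplasmic soluble E. coli AmiD (sAmiD, 39 nM) was preincubated with the test compound for 20 min at 30 °C in 20 mM sodium phosphate buffer containing 48 nM ZnCl₂. Residual activity was taken as the initial rate of hydrolysis of 29 µM TCT (GlcNAc-anhMurNAc-tetrapeptide) added afterwards. The reaction was stopped after 20 min with diluted H₃PO₄ and analysed by RP-HPLC.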

In experiment [3] the test system is Escherichia coli. Nature of the experiment: Inhibition of Escherichia coli N-acetyl-muramoyl-L-alanine amidase AmiD assessed as residual activity at 1 mM after 20 mins; values are per cent of control.
Experiment [4] deals with Escherichia coli. Nature of the experiment: Inhibition of Escherichia coli N-acetyl-muramoyl-L-alanine amidase AmiD assessed as residual activity at 0.5 mM after 20 mins; values are per cent of control.

As to `CC(=O)N[C@H]1[C@@H]2OC[C@@H](O2)[C@@H](O)[C@H]1O[C@H](C)C(=O)Nc1ccc(C(F)(F)F)cc1`, the inhibition result in experiment [1] and in experiment [2] was “inactive” in each case.

For `CC(=O)N[C@H]1[C@@H]2OC[C@@H](O2)[C@@H](O)[C@H]1O[C@H](C)C(=O)N[C@@H](C)C(=O)Nc1ccc([N+](=O)[O-])cc1`, the inhibition entry in experiment [1] and in experiment [2] was “inactive” throughout.

A word on the residual activity: it is the signal under treatment as a percentage of the control signal. `CC(=O)N[C@H]1[C@@H]2OC[C@@H](O2)[C@@H](O)[C@H]1O[C@H](C)C(=O)N[C@@H](C)C(=O)N[C@H](CCC(=O)Nc1ccccc1)C(=O)O`: the figures for the residual activity in experiment [3] and in experiment [4] were 64% and 83%, respectively. Further, in experiment [2], the inhibition entry was “inactive”.

As to `CC(=O)N[C@H]1[C@@H]2OC[C@@H](O2)[C@@H](OCc2ccccc2)[C@H]1O[C@H](C)C(=O)O`, the inhibition result in experiment [1] was “inactive”.

As for `CC(=O)N[C@H]1[C@@H]2OC[C@@H](O2)[C@@H](O)[C@H]1O[C@H](C)C(=O)Nc1ccccc1`, the inhibition entry in experiment [1] and in experiment [2] was “inactive” in each case.

Turning to `CC(=O)N[C@H]1[C@@H]2OC[C@@H](O2)[C@@H](O)[C@H]1O[C@H](C)C(=O)Nc1ccc(C(C)=O)cc1`, the inhibition entry in experiment [1] and in experiment [2] was “inactive” each time.
